High-throughput results from PubChem BioAssay.
T cell HTS = T cell immune modulators affecting CD8 T cell-vesicle binding | 2C CD8+ T cell-vesicle binding, flow cytometry; active compounds read low | response (vesicle binding), % at 7 µM | 330,000 compounds, 0.068% hits | AID 2052;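 active = response, share of CD8 T cells binding vesicles, and their 90th percentile fluorescence all below set limits, cut at about 80% in these data, passing the limit was not always enough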;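 note: values below 100% mean blocked vesicle binding to the CD8+ T cells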
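Incubation: binding step 1.5 h, 37 °C, antibody labelling 20 min, ice; system: murine 2C transgenic CD8+ T lymphocytes; technique: cytometric PE anti-B7-1 and Alexa647 anti-CD8 signals after 1% paraformaldehyde fixation; also added: QL9-charged Drosophila Ld/ICAM-1/B7-1 vesicles; control set: naked versus QL9-loaded vesicles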
PP5 primary = blocks human protein phosphatase 5 activity; 320,000 compounds, 0.18% hits; P53041; purified PP5c, OMFP substrate fluorescence; AID 1987; inhibition, % at 6.7 µM;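 active = inhibition above the campaign's mean inhibition across all tested compounds plus 3 SD, cut at about 9.5% in these data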;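 note: 0% = DMSO only and 100% = 100 µM cantharidin control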
JMJD2C inh = inhibitors of human GASC-1 (JMJD2C) demethylase; Q9H3R0; GST-JMJD2C(1-420) H3K9me3 demethylation, DELFIA europium; inhibition, % at 2.35 µM; 330,000 compounds, 0.069% hits;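 active = more than half of a compound's replicate wells show inhibition beyond 50%, single wells judged on their own value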;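 note: signal counts dimethyl H3K9 product captured on neutravidin plate; 0% = median of DMSO wells and 100% = 0.3 times that DMSO median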
m5-HT2A agonist = agonists of mouse serotonin 5-HT2A receptor (HTR2A). 360,000 compounds, 0.66% hits. P35363. activation, % at 7.6 µM. CHO-K1 mHTR2A beta-arrestin complementation, luminescence; percent of 30 µM serotonin response;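 active = activation above a run cutoff, the mean activation of all tested compounds plus 3 SD, cut at about 14% in these data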;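 note: 0% = plate median of compound wells and 100% = 30 µM serotonin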
PP1 counter = PP1-alpha (human) inhibition in PP5 counter-screen | inhibition, % at 6.7 µM | purified PP1alpha, OMFP fluorescence | 320,000 compounds, 0.9% hits | P62136;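 active = inhibition above the mean inhibition of all tested compounds plus 3 SD, computed separately for each screening campaign, cut at about 15% in these data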
Target sequence (P62136 whole entry, looked up): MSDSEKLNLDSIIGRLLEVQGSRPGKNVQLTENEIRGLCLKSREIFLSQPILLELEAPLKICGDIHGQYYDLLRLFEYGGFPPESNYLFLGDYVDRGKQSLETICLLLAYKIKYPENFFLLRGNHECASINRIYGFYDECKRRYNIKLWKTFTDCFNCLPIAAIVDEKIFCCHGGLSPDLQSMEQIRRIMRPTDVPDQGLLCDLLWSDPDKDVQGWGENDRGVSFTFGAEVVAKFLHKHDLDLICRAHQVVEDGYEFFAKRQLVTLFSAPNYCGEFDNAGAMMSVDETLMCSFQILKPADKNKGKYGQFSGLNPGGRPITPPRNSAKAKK
OPRM1 ag = OPRM1 agonism in mouse HTR2A counterscreen | 2,300 compounds, 5.3% hits | activation, % at 9.3 µM | AID 624380 | U2OS OPRM1 beta-arrestin PathHunter, luminescence; DMSO 0%, DAMGO 9.3 µM 100% | shares compounds with m5-HT2A agonist;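 active = mean activation above the mean of DMSO-only wells plus 3 SD, cut at about 0.5% in these data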
m5-HT2A ag conf = mouse HTR2A agonism confirmed; activation, % at 7.6 µM; shares compounds with m5-HT2A agonist; CHO-K1 PathHunter beta-arrestin recruitment, luminescence; DMSO 0%, 30 µM serotonin 100%; 2,300 compounds, 19% hits; AID 624381;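 active = mean activation across triplicates above the hit threshold derived in the original primary screen, cut at about 15% in these data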
The depositor's hits bear a star; i = inactive; · = not tested or not shown. A selection: hits, their analogues and other compounds. The true share with any hit is near 1.7%.

SMILES	T cell HTS	PP5 primary	JMJD2C inh	m5-HT2A agonist	PP1 counter	OPRM1 ag	m5-HT2A ag conf
CCOC(=O)C1=C(N)OC2=C(C(=O)CC(C)(C)C2)C12C(=O)Nc1ccccc12 (stereo not given)	303	3	-11	0	-3	·	·
CCOC(=O)c1c(C)n(C(C)C)c2ccc(OC(=O)c3ccc(N4C(=O)CCC4=O)cc3)cc12	i	3	-4	16*	1	0	3
C=CCN1CCc2cccc3c2[C@H]1Cc1ccc(O)c(O)c1-3	217	2	1	55*	5	1.2*	167*
O=C(O)C1=CC2c3ccccc3C1c1ccccc12	96	-1	-9	4	-8	·	·
Cn1c(=O)cc(SCC(=O)N2CCC3(CC2)OCCO3)c2ccc(Cl)cc21	227	0	-3	16*	-5	0	-1
CC(Cc1ccccc1)NC(=O)/C=C/c1ccc(Cl)cc1 (stereo not given)	207	2	11	-6	1	·	·
Cn1cccc1CNCCc1ccccc1	236	1	2	·	-2	·	·
COc1ccc2c(c1)c(C(=O)O)c(C)n2C(C)C	165	-2	20	-3	0	·	·
O=c1[nH]c(=O)n(C2CCCCC2)c(O)c1/C=C/C=Nc1ccccc1	41	1	9	-2	1	·	·
Cc1ccc(C(=O)COC(=O)Cc2ccccc2)cc1	290	0	6	-3	2	·	·
COc1ccc(CCNCc2cccn2C)cc1	325	1	0	28*	-4	0.5*	17*
CCCC(=O)C1C(=O)NC(=O)NC1=O	92	2	14	9	0	·	·
COP(=O)(OC)C(NC(=O)/C=C/c1ccccc1)C(Cl)(Cl)Cl (stereo not given)	188	1	5	19*	-2	-1	-2
CC1=C[C@@H]2c3cccc4[nH]cc(c34)C[C@H]2N(C)C1	332	2	5	28*	4	0.8*	144*
CCC(=O)OC1(c2ccccc2)CCN(C)CC1C (stereo not given)	358	5	-6	-2	-1	·	·
CCCCn1c(O)c(C(C)=NCc2ccco2)c(=O)[nH]c1=O	342	1	11	1	0	·	·
